Test system: HEK-293T
Experiment: Multiplex assay against HEK293T;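 as to Population Tubulin-Different-Phenotype (%): share of the cells with healthy nuclei that show this phenotype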
Format: toxicity, cell-based
Conditions: human
Procedure, shortened: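 Imaging took place on a CQ1 microscope at 37°C and 5% CO2 once compound had been added to live cells stained at seeding with Hoechst33342, BioTracker Green Microtubule Cytoskeleton Dye, MitoTracker Red and Annexin V Alexa Fluor 680. CellPathfinder machine-learning gating classed cells as Hoechst high-intensity objects or normal cells, classed normal cells as having healthy, pyknosed or fragmented nuclei, and classed pyknosed cells as mitotic or apoptotic. Tubulin, mitochondrial-mass and membrane-permeability phenotypes are per cents of the healthy-nucleus cells.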

[1] = 12 h, 1 µM, compound concentration 1 uM, replicate 1
[2] = 12 h, 1 µM, compound concentration 1 uM, replicate 2
[3] = 12 h, 10 µM, compound concentration 10 uM, replicate 1
[4] = 12 h, 10 µM, compound concentration 10 uM, replicate 2
[5] = 24 h, 1 µM, compound concentration 1 uM, replicate 1
[6] = 24 h, 1 µM, compound concentration 1 uM, replicate 2
[7] = 24 h, 10 µM, compound concentration 10 uM, replicate 1
[8] = 24 h, 10 µM, compound concentration 10 uM, replicate 2

## COC(=N)c1nc2ccc3ncnc(Nc4ccc(OC)cc4F)c3c2s1
[1]
  Population Apoptotic (%): 15%
  Population Fragmented Nuclei (%): 16%
  Population Healthy Nuclei (%): 53%
  Population Hoechst High Intensity Objects (%): 21%
  Population Membrane Permeable-Phenotype (%): 3%
  Population Mitochondria Different-Phenotype (%): 12%
  Population Mitotic Cells (%): 84%
  Population Normal (%): 78%
  Population Pyknosed Nuclei (%): 29%
  Population Tubulin-Different-Phenotype (%): 5%
  Total Cell Count: 546
[2]
  Population Apoptotic (%): 24%
  Population Fragmented Nuclei (%): 4%
  Population Healthy Nuclei (%): 87%
  Population Hoechst High Intensity Objects (%): 5%
  Population Membrane Permeable-Phenotype (%): 0%
  Population Mitochondria Different-Phenotype (%): 21%
  Population Mitotic Cells (%): 75%
  Population Normal (%): 94%
  Population Pyknosed Nuclei (%): 7%
  Population Tubulin-Different-Phenotype (%): 9%
  Total Cell Count: 1072
[3]
  Population Apoptotic (%): 19%
  Population Fragmented Nuclei (%): 10%
  Population Healthy Nuclei (%): 66%
  Population Hoechst High Intensity Objects (%): 10%
  Population Mitochondria Different-Phenotype (%): 6%
  Population Mitotic Cells (%): 80%
  Population Normal (%): 89%
  Population Pyknosed Nuclei (%): 22%
  Population Tubulin-Different-Phenotype (%): 4%
  Total Cell Count: 552
[4]
  Population Apoptotic (%): 4%
  Population Fragmented Nuclei (%): 6%
  Population Healthy Nuclei (%): 88%
  Population Hoechst High Intensity Objects (%): 3%
  Population Membrane Permeable-Phenotype (%): 2%
  Population Mitochondria Different-Phenotype (%): 8%
  Population Mitotic Cells (%): 95%
  Population Normal (%): 96%
  Population Pyknosed Nuclei (%): 5%
  Population Tubulin-Different-Phenotype (%): 6%
  Total Cell Count: 1236
[5]
  Population Apoptotic (%): 19%
  Population Fragmented Nuclei (%): 14%
  Population Healthy Nuclei (%): 71%
  Population Hoechst High Intensity Objects (%): 11%
  Population Membrane Permeable-Phenotype (%): 3%
  Population Mitochondria Different-Phenotype (%): 7%
  Population Mitotic Cells (%): 80%
  Population Normal (%): 88%
  Population Pyknosed Nuclei (%): 13%
  Population Tubulin-Different-Phenotype (%): 12%
  Total Cell Count: 573
[6]
  Population Apoptotic (%): 17%
  Population Healthy Nuclei (%): 82%
  Population Hoechst High Intensity Objects (%): 5%
  Population Mitochondria Different-Phenotype (%): 4%
  Population Mitotic Cells (%): 82%
  Population Normal (%): 94%
  Population Pyknosed Nuclei (%): 2%
  Population Tubulin-Different-Phenotype (%): 19%
  Total Cell Count: 1668
[7]
  Population Apoptotic (%): 16%
  Population Fragmented Nuclei (%): 9%
  Population Healthy Nuclei (%): 82%
  Population Hoechst High Intensity Objects (%): 8%
  Population Membrane Permeable-Phenotype (%): 7%
  Population Mitochondria Different-Phenotype (%): 2%
  Population Mitotic Cells (%): 83%
  Population Normal (%): 91%
  Population Pyknosed Nuclei (%): 8%
  Population Tubulin-Different-Phenotype (%): 8%
  Total Cell Count: 657
[8]
  Population Apoptotic (%): 4%
  Population Fragmented Nuclei (%): 20%
  Population Healthy Nuclei (%): 77%
  Population Hoechst High Intensity Objects (%): 3%
  Population Membrane Permeable-Phenotype (%): 4%
  Population Mitotic Cells (%): 95%
  Population Normal (%): 96%
  Population Pyknosed Nuclei (%): 2%
  Population Tubulin-Different-Phenotype (%): 5%
  Total Cell Count: 2058
